For test [1], the system named is Pectobacterium atrosepticum. Put plainly: Ratio of Kcat to Km for Erwinia carotovora subsp. atroseptica DSM 30184 beta-Lactamase CAR-1. Put shortly:
(§1)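 Recombinant CAR-1, expressed in E. coli BL21(DE3)/pET9-CAR-1 and purified by DEAE-Sepharose then Mono Q chromatography in Zn-containing buffers. Enzyme was diluted in HZN buffer (50 mM HEPES-NaOH pH 7.5, 50 µM ZnSO4) with 20 µg/ml BSA and used at 1.9–3,800 nM.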

For test [2], the system named is Pectobacterium atrosepticum. Kind of test: Activity of Erwinia carotovora subsp. atroseptica DSM 30184 beta-lactamase CAR-1. Put shortly: as §1
A further test deals with Bradyrhizobium japonicum. Put plainly: Ratio of Kcat to Km for Bradyrhizobium japonicum beta-Lactamase BJP-1.

One may read the Km as the concentration of substrate that gives half-maximal velocity. Broadly, the kcat is the maximal rate divided by the concentration of active sites.

As to `CC1(C)S[C@@H]2[C@H](NC(=O)[C@H](C(=O)O)c3ccsc3)C(=O)N2[C@H]1C(=O)O`, the kcat/Km in test [1] came to 1.3 ×10⁴ /M/s. In addition, in test [2], the Km is 640 µM and the kcat was determined as 9 s⁻¹.

As for `C[C@@H](O)[C@H]1C(=O)N2C(C(=O)O)=C(SCCNC=N)C[C@H]12`, the kcat/Km with Bradyrhizobium japonicum came to 6 ×10⁴ /M/s.

`CO/N=C(\C(=O)N[C@@H]1C(=O)N2C(C(=O)O)=C(COC(C)=O)CS[C@H]12)c1csc(N)n1`: the kcat/Km with Bradyrhizobium japonicum amounted to 1.4 ×10⁵ /M/s. In test [1], the kcat/Km stood at 1.5 ×10⁶ /M/s. Moreover, in test [2], the Km turned out to be 160 µM and the catalytic constant (kcat) amounted to 250 s⁻¹.

Turning to `CO/N=C(\C(=O)N[C@@H]1C(=O)N2C(C(=O)[O-])=C(C[N+]3(C)CCCC3)CS[C@H]12)c1csc(N)n1`, the kcat/Km in the test with Bradyrhizobium japonicum was found to be 2 ×10² /M/s.

Take `CC1(C)S[C@@H]2[C@H](NC(=O)Cc3ccccc3)C(=O)N2[C@H]1C(=O)O`: the kcat/Km in the test on Bradyrhizobium japonicum is 1.3 ×10⁵ /M/s; in test [1] it was 9.2 ×10³ /M/s. Further, the Michaelis constant (Km) in test [2] turned out to be 200 µM. Further, the kcat in test [2] was 2 s⁻¹.

In the case of `CC(C)(O/N=C(\C(=O)N[C@@H]1C(=O)N2C(C(=O)[O-])=C(C[n+]3ccccc3)CS[C@H]12)c1csc(N)n1)C(=O)O`, the kcat/Km in test [1] was 2.9 ×10⁵ /M/s. In test [2], the Michaelis-Menten constant (Km) is greater than 561 µM and the kcat is greater than 160 s⁻¹.

Turning to `C[C@@H](O)[C@H]1C(=O)N2C(C(=O)O)=C([C@H]3CCCO3)S[C@H]12`, the kcat/Km turned out to be 6.8 ×10³ /M/s in the test on Bradyrhizobium japonicum and 4.4 ×10⁴ /M/s in test [1]. Further, in test [2], the Michaelis constant (Km) is 120 µM. The catalytic constant (kcat) in test [2] stood at 5 s⁻¹.

Turning to `CC(=O)OCC1=C(C(=O)O)N2C(=O)[C@@H](NC(=O)Cc3cccs3)[C@H]2SC1`, in test [1], the kcat/Km amounted to 1.2 ×10⁶ /M/s. Moreover, in test [2], the Km worked out at 200 µM and the kcat was 240 s⁻¹.

Regarding `CCN1CCN(C(=O)N[C@@H](C(=O)N[C@@H]2C(=O)N3[C@@H]2SC(C)(C)[C@@H]3C(=O)O)c2ccccc2)C(=O)C1=O`, the kcat/Km with Bradyrhizobium japonicum was 6.7 ×10⁴ /M/s; in test [1], 2.6 ×10⁴ /M/s. In addition, in test [2], the Km was 340 µM. The kcat in test [2] stood at 9 s⁻¹.

`CO/N=C(\C(=O)N[C@@H]1C(=O)N2C(C(=O)O)=C(COC(N)=O)CS[C@H]12)c1ccco1`: the kcat/Km in the test on Bradyrhizobium japonicum came out at 5 ×10⁵ /M/s; in test [1], 3.6 ×10⁶ /M/s. In test [2], the Km worked out at 110 µM. In test [2], the turnover number (kcat) amounted to 400 s⁻¹.

Consider `CC1(C)S[C@@H]2[C@H](NC(=O)[C@H](N)c3ccccc3)C(=O)N2[C@H]1C(=O)O`, for which the values for the kcat/Km (in the test with Bradyrhizobium japonicum; in test [1]) were 1.9 ×10⁴ /M/s and 3.2 ×10³ /M/s, respectively. In addition, in test [2], the Km was 1600 µM. Further, the kcat in test [2] was determined as 5 s⁻¹.

Turning to `CO[C@@]1(NC(=O)Cc2cccs2)C(=O)N2C(C(=O)O)=C(COC(N)=O)CS[C@@H]21`, the kcat/Km with Bradyrhizobium japonicum was found to be 7.1 ×10⁴ /M/s; in test [1], 4.7 ×10³ /M/s. Moreover, in test [2], the Michaelis-Menten constant (Km) was greater than 1570 µM. Moreover, in test [2], the catalytic constant (kcat) is greater than 7 s⁻¹.

In the case of `CO/N=C(\C(=O)N[C@@H]1C(=O)N2C(C(=O)O)=C(CSc3nc(=O)c(O)nn3C)CS[C@H]12)c1csc(N)n1`, the kcat/Km in the test on Bradyrhizobium japonicum is 9.6 ×10⁴ /M/s. In addition, the kcat/Km in test [1] amounted to 9.9 ×10⁴ /M/s. In test [2], the Km was found to be 130 µM and the kcat amounted to 13 s⁻¹.
